pIC50: −log10 of the molar value.
Assays:
[1] = species on record: Cavia porcellus; assay: Effect on the contractile force of spontaneously beating atria from Reserpine-treated guinea pigs as percentage variation from the control at concentration of 3 x 10E-4 M; type: functional
Summary of the method: (§1)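 Atria from reserpine-treated guinea pigs (reserpine 2 mg/kg ip, 48 and 24 h before death; only tyramine-unresponsive preparations used). Bath solution at 29 °C, gassed 95% O2/5% CO2, pH 7.5, resting tension […]. After 90 min equilibration, compound added cumulatively, 5 min per concentration. Isometric developed-tension amplitude or beating rate given as % variation from untreated control. Mean ± SEM, 6-10 assays.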

[2] = species on record: Cavia porcellus; assay: Compound was evaluated for its effect on the frequency rate of spontaneously beating atria from Reserpine-treated guinea pigs as percentage variation from the control at concentration of 3 x 10E-4 M; type: functional; summary of the method: as §1
[3] = species on record: Cavia porcellus; assay: Effect on the contractile force of spontaneously beating atria from Reserpine-treated guinea pigs as percentage variation from the control at concentration of 3 x 10E-6 M; type: functional; summary of the method: as §1
[4] = species on record: Cavia porcellus; assay: Effect on the contractile force of spontaneously beating atria from Reserpine-treated guinea pigs as percentage variation from the control at concentration of 10E-3 M; type: functional; summary of the method: as §1
[5] = species on record: Cavia porcellus; assay: Compound was evaluated for its effect on the frequency rate of spontaneously beating atria from Reserpine-treated guinea pigs as percentage variation from the control at concentration of 3 x 10E-6 M; type: functional; summary of the method: as §1
[6] = species on record: Cavia porcellus; assay: Effect on the contractile force of spontaneously beating atria from Reserpine-treated guinea pigs as percentage variation from the control at concentration of 10E-5 M; type: functional; summary of the method: as §1
[7] = species on record: Cavia porcellus; assay: (§2) Compound was evaluated for its effect on the frequency rate of spontaneously beating atria from Reserpine-treated guinea pigs as percentage variation from the control at concentration of 3 x 10E-5 M; type: functional, guinea pig; summary of the method: as §1
[8] = species on record: Cavia porcellus; assay: Effect on the frequency rate of spontaneously beating atria from Reserpine-treated guinea pigs as percentage variation from the control at concentration of 10E-3 M; type: functional; summary of the method: as §1
[9] = species on record: Cavia porcellus; assay: Effect on the contractile force of spontaneously beating atria from Reserpine-treated guinea pigs as percentage variation from the control at concentration of 3 x 10E-5 M; type: functional; summary of the method: as §1
[10] = species on record: Cavia porcellus; assay: Effect on the frequency rate of spontaneously beating atria from Reserpine-treated guinea pigs as percentage variation from the control at concentration of 10E-6 M; type: functional; summary of the method: as §1
[11] = species on record: Cavia porcellus; assay: Effect on the frequency rate of spontaneously beating atria from Reserpine-treated guinea pigs as percentage variation from the control at concentration of 10E-5 M; type: functional; summary of the method: as §1
[12] = species on record: Cavia porcellus; assay: Effect on the frequency rate of spontaneously beating atria from Reserpine-treated guinea pigs as percentage variation from the control at concentration of 10E-4 M; type: functional; summary of the method: as §1
[13] = species on record: Cavia porcellus; assay: Effect on the contractile force of spontaneously beating atria from Reserpine-treated guinea pigs as percentage variation from the control at concentration of 10E-6 M; type: functional; summary of the method: as §1
[14] = species on record: Cavia porcellus; assay: Effect on the contractile force of spontaneously beating atria from Reserpine treated guinea pigs as percentage variation from the control at concentration of 10E-4 M; type: functional; summary of the method: as §1
[15] = species on record: Cavia porcellus; assay: Inotropic Response in Electrically Driven Left Atrium from Reserpine-Treated Guinea Pigs in the absence of adenosine deaminase (ADA) at 3 x 10E-4 M; type: functional
Summary of the method: (§3)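 Electrically driven left atrium from reserpine-treated guinea pigs (tyramine-unresponsive), 29 °C, pH 7.5, resting tension […], 90 min equilibration. Compound dissolved in DMSO and added cumulatively, 5 min per step. Where used, adenosine deaminase was preincubated 20 min, and basal force was taken after ADA addition. Developed tension given as % change over control. Mean ± SEM of six assays.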

[16] = species on record: Cavia porcellus; assay: as §2; type: functional; summary of the method: as §1
[17] = species on record: Cavia porcellus; assay: Inotropic Response in Electrically Driven Left Atrium from Reserpine-Treated Guinea Pigs in the presence of 2 U/mL of adenosine deaminase (ADA) at 3 x 10E-5 M; type: functional; summary of the method: as §3
[18] = species on record: Cavia porcellus; assay: Inotropic effect in electrically driven left atrium from reserpine-treated guinea pigs at concentration of 10E-3 M; type: functional, Cardiac atrium; summary of the method: as §3
[19] = species on record: Cavia porcellus; assay: Inotropic effect in electrically driven left atrium from reserpine-treated guinea pigs at concentration of 3 x 10E-6 M; type: functional, Cardiac atrium; summary of the method: as §3
[20] = species on record: Cavia porcellus; assay: Inotropic effect in electrically driven left atrium from reserpine-treated guinea pigs at concentration of 3 x 10E-5 M; type: functional, Cardiac atrium; summary of the method: as §3
[21] = species on record: Cavia porcellus; assay: Inotropic Response in Electrically Driven Left Atrium from Reserpine-Treated Guinea Pigs in the absence of adenosine deaminase (ADA) at 10E-5 M; type: functional; summary of the method: as §3
[22] = species on record: Cavia porcellus; assay: Inotropic effect in electrically driven left atrium from reserpine-treated guinea pigs at concentration of 10E-4 M; type: functional, Cardiac atrium; summary of the method: as §3
[23] = species on record: Cavia porcellus; assay: Inotropic effect in electrically driven left atrium from reserpine-treated guinea pigs at concentration of 10E-5 M; type: functional, Cardiac atrium; summary of the method: as §3
[24] = species on record: Cavia porcellus; assay: Inotropic Response in Electrically Driven Left Atrium from Reserpine-Treated Guinea Pigs in the presence of 2 U/mL of adenosine deaminase (ADA) at 3 x 10E-6 M; type: functional; summary of the method: as §3
[25] = species on record: Cavia porcellus; assay: Inotropic Response in Electrically Driven Left Atrium from Reserpine-Treated Guinea Pigs in the presence of 2 U/mL of adenosine deaminase (ADA) at 3 x 10E-4 M; type: functional; summary of the method: as §3
[26] = species on record: Cavia porcellus; assay: Inotropic Response in Electrically Driven Left Atrium from Reserpine-Treated Guinea Pigs in the absence of adenosine deaminase (ADA) at 10E-4 M; type: functional; summary of the method: as §3
[27] = species on record: Cavia porcellus; assay: Inotropic Response in Electrically Driven Left Atrium from Reserpine-Treated Guinea Pigs in the absence of adenosine deaminase (ADA) at 3 x 10E-5 M; type: functional; summary of the method: as §3
[28] = species on record: Cavia porcellus; assay: Inotropic Response in Electrically Driven Left Atrium from Reserpine-Treated Guinea Pigs in the absence of adenosine deaminase (ADA) at 10E-3 M; type: functional; summary of the method: as §3
[29] = species on record: Cavia porcellus; assay: Inotropic Response in Electrically Driven Left Atrium from Reserpine-Treated Guinea Pigs in the presence of 2 U/mL of adenosine deaminase (ADA) at 10E-5 M; type: functional; summary of the method: as §3
[30] = species on record: Cavia porcellus; assay: Inotropic effect in electrically driven left atrium from reserpine-treated guinea pigs at concentration of 3 x 10E-4 M; type: functional, Cardiac atrium; summary of the method: as §3
[31] = species on record: Cavia porcellus; assay: Inotropic effect in electrically driven left atrium from reserpine-treated guinea pigs at concentration of 10E-6 M; type: functional, Cardiac atrium; summary of the method: as §3
[32] = species on record: Cavia porcellus; assay: Inotropic Response in Electrically Driven Left Atrium from Reserpine-Treated Guinea Pigs in the presence of 2 U/mL of adenosine deaminase (ADA) at 10E-4 M; type: functional; summary of the method: as §3
[33] = species on record: Cavia porcellus; assay: Inotropic Response in Electrically Driven Left Atrium from Reserpine-Treated Guinea Pigs in the presence of 2 U/mL of adenosine deaminase (ADA) at 10E-3 M; type: functional; summary of the method: as §3
[34] = species on record: Cavia porcellus; assay: Inotropic Response in Electrically Driven Left Atrium from Reserpine-Treated Guinea Pigs in the absence of adenosine deaminase (ADA) at 3 x 10E-6 M; type: functional; summary of the method: as §3
[35] = target: T1, Adenosine receptor A1 (Cavia porcellus, UniProt P47745); assay: Inhibition of [3H]-CHA binding to Adenosine A1 receptor in guinea pig heart
T1 sequence (P47745 whole entry): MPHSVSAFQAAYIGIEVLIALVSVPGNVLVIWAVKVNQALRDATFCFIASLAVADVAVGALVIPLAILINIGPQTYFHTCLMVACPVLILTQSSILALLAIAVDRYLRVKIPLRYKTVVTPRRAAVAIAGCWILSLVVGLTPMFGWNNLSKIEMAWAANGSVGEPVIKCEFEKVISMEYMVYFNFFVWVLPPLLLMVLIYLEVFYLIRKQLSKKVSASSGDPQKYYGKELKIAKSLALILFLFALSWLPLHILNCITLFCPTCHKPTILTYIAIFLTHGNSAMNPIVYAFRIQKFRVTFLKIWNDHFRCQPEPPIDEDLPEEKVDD
Summary of the method: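 Guinea pig heart membranes prepared in 50 mM Tris-HCl pH 7.4 and pretreated with adenosine deaminase 2 IU/mL for 30 min at 37 °C. Incubated with 1 nM [3H]CHA, membranes from 15 mg tissue, 120 min at 23 °C. Bound ligand separated by GF/B filtration; nonspecific binding defined with (R)-PIA. Six concentrations tested in triplicate; IC50 by probit analysis.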

[36] = species on record: Cavia porcellus; assay: Compound was evaluated for its effect on the frequency rate of spontaneously beating atria from Reserpine-treated guinea pigs as percentage variation from the control at different concentration of 10E-6 M; type: functional; summary of the method: as §1
[37] = species on record: Cavia porcellus; assay: Compound was evaluated for its effect on the frequency rate of spontaneously beating atria from Reserpine-treated guinea pigs as percentage variation from the control at different concentration of 3 x 10E-5 M; type: functional; summary of the method: as §1
[38] = species on record: Cavia porcellus; assay: Compound was evaluated for its effect on the frequency rate of spontaneously beating atria from Reserpine-treated guinea pigs as percentage variation from the control at different concentration of 10E-4 M; type: functional; summary of the method: as §1
[39] = species on record: Cavia porcellus; assay: Compound was evaluated for its effect on the frequency rate of spontaneously beating atria from Reserpine-treated guinea pigs as percentage variation from the control at different concentration of 3 x10E-6 M; type: functional; summary of the method: as §1
[40] = species on record: Cavia porcellus; assay: Compound was evaluated for its effect on the frequency rate of spontaneously beating atria from Reserpine-treated guinea pigs as percentage variation from the control at different concentration of 10E-3 M; type: functional; summary of the method: as §1
[41] = species on record: Cavia porcellus; assay: Compound was evaluated for its effect on the frequency rate of spontaneously beating atria from Reserpine-treated guinea pigs as percentage variation from the control at different concentration of 10E-5 M; type: functional; summary of the method: as §1
[42] = species on record: Cavia porcellus; assay: Compound was evaluated for its effect on the frequency rate of spontaneously beating atria from Reserpine-treated guinea pigs as percentage variation from the control at different concentration of 3 x 10E-4 M; type: functional; summary of the method: as §1
[43] = species on record: Cavia porcellus; assay: Compound was evaluated for its effect on the frequency rate of spontaneously beating atria from Reserpine-treated guinea pigs as percentage variation from the control at concentration of 10e-6 M; type: functional; summary of the method: as §1
[44] = species on record: Cavia porcellus; assay: Compound was evaluated for its effect on the contractile force of spontaneously beating atria from Reserpine-treated guinea pigs as percentage variation from the control at concentration 10E-3 M; type: functional; summary of the method: as §1

Row | Compound | Variation [1] [%] | Variation [2] [%] | Variation [3] [%] | Variation [4] [%] | Variation [5] [%] | Variation [6] [%] | Variation [8] [%] | Variation [9] [%] | Variation [10] [%] | Variation [11] [%] | Variation [12] [%] | Variation [13] [%] | Variation [14] [%] | Variation [16] [%] | other results
1 | CCOC(=O)c1cnc(N(C)C)nc1 | 11.71 | 14.81 | 4.76 | -59.61 | 0 | 5.55 | 18.51 | 11.04 | 0 | 3.71 | 11.11 | 1.19 | 9.03 | – | Variation [7]: 7.43%
2 | CN(C)c1ncc(C(=O)O)c(Cc2ccccc2)n1 | 67.75 | -5.69 | 9.37 | 88.05 | 0 | 15.24 | -10.25 | 22.89 | 0 | 0 | -5.02 | 3.52 | 35.26 | -3.85 | Increase [15]: 66.21%; Increase [17]: 9.52%; Variation [18]: 78.6%; Variation [19]: 9.7%; Variation [20]: 24.7%; Increase [21]: 27.41%; Variation [22]: 36.3%; Variation [23]: 16.5%; Increase [24]: 0%; Increase [25]: 33.3%; Increase [26]: 44.95%; Increase [27]: 33.61%; Increase [28]: 88.35%; Increase [29]: 4.76%; Variation [30]: 53%; Variation [31]: 3.23%; Increase [32]: 19.1%; Increase [33]: 57.2%; Increase [34]: 11.21%; pIC50 [35]: 3.23
3 | CN(C)c1ncccn1 | 37.73 | – | 4.92 | 41.66 | – | 9.17 | – | 11.63 | – | – | – | 0 | 15.08 | – | Variation [36]: 0%; Variation [37]: 3.72%; Variation [38]: 9.72%; Variation [39]: 0%; Variation [40]: 25.17%; Variation [41]: 1.33%; Variation [42]: 17.44%
4 | CCOC(=O)c1cnc(N(C)C)nc1C | -25.87 | 10.71 | 7.12 | – | 0 | 9.91 | -17.85 | 15.88 | – | 0 | 7.14 | 2.79 | -21.41 | 3.57 | Variation [43]: -3.57%; Variation [44]: -49.52%

Reference: ChEMBL document CHEMBL1129639, “Synthesis and cardiotonic activity of novel pyrimidine derivatives: crystallographic and quantum chemical studies” (J Med Chem, 1996)
